Experimental data from ChEMBL document CHEMBL1154881, “Synthesis and antimicrobial activities of novel 1,5-diaryl pyrazoles” (2010).
≈ marks a conversion by molar mass, not a printed value.

Key:
Staphylococcus aureus [1] = assay: Antibacterial activity against Staphylococcus aureus ATTC 25923 after 24 hrs by disk diffusion method; assay type: functional
In short: (§1)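 Disc diffusion, each concentration tested in triplicate on nutrient agar seeded separately with fresh bacteria. Incubation 37 °C, 24 h. Solvent and growth controls included. Zones of inhibition recorded. The K. pneumoniae strain was recultured.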

Escherichia coli [2] = assay: Antibacterial activity against Escherichia coli ATTC 25922 after 24 hrs by disk diffusion method; assay type: functional; in short: as §1
Pseudomonas aeruginosa [3] = assay: Antibacterial activity against Pseudomonas aeruginosa ATTC 27853 after 24 hrs by disk diffusion method; assay type: functional; in short: as §1
Klebsiella pneumoniae [4] = assay: Antibacterial activity against Klebsiella pneumoniae after 24 hrs by disk diffusion method; assay type: functional; in short: as §1
Staphylococcus aureus [5] = assay: Antibacterial activity against Staphylococcus aureus ATTC 25923 after 24 hrs by broth dilution method; assay type: functional; conditions: ATTC 25923, 24 h
Escherichia coli [6] = assay: Antibacterial activity against Escherichia coli ATTC 25922 after 24 hrs by broth dilution method; assay type: functional; conditions: ATTC 25922, 24 h
[7] = tested on: Trichophyton mentagrophytes; assay: Antifungal activity against Trichophyton mentagrophytes after 3 to 4 days by serial plate dilution method; assay type: functional
In short: (§2)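 Sabouraud's agar (peptone 1 g, D-glucose 4 g, agar 2 g per 100 ml water, pH 5.7) plates were lawned with spore suspension (a loopful in 3 ml normal saline) and dried 1 h at 37 °C. Wells were punched and filled with compound in DMSO at 10–50 mg/ml, with a DMSO control. Plates in triplicate, 37 °C for 3–4 days.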

Talaromyces marneffei [8] = assay: Antifungal activity against Penicillium marneffei after 3 to 4 days by serial plate dilution method; assay type: functional; in short: as §2
Aspergillus flavus = assay: Antifungal activity against Aspergillus flavus NCIM 524 after 3 to 4 days by serial plate dilution method; assay type: functional; in short: as §2
Aspergillus fumigatus = assay: Antifungal activity against Aspergillus fumigatus NCIM 902 after 3 to 4 days by serial plate dilution method; assay type: functional; in short: as §2
[9] = tested on: Trichophyton mentagrophytes; assay: Antifungal activity against Trichophyton mentagrophytes at 10 to 50 ug/ml after 3 to 4 days; assay type: functional
Talaromyces marneffei [10] = assay: Antifungal activity against Penicillium marneffei at 10 to 50 ug/ml after 3 to 4 days; assay type: functional
Klebsiella pneumoniae [11] = assay: Antibacterial activity against Klebsiella pneumoniae after 24 hrs by […]
Pseudomonas aeruginosa [12] = assay: Antibacterial activity against Pseudomonas aeruginosa ATTC 27853 after 24 hrs by broth dilution method; assay type: functional; conditions: ATTC 27853, 24 h

| Structure (SMILES) | inhibition zone (IZ) (Staphylococcus aureus [1]) [mm] | inhibition zone (IZ) (Escherichia coli [2]) [mm] | inhibition zone (IZ) (Pseudomonas aeruginosa [3]) [mm] | inhibition zone (IZ) (Klebsiella pneumoniae [4]) [mm] | MIC (Staphylococcus aureus [5]) [µg/mL] | MIC (Escherichia coli [6]) [µg/mL] | inhibition zone (IZ) [7] [mm] | inhibition zone (IZ) (Talaromyces marneffei [8]) [mm] | inhibition zone (IZ) (Aspergillus flavus) [mm] | inhibition zone (IZ) (Aspergillus fumigatus) [mm] | MIC [9] [µg/mL] | MIC (Talaromyces marneffei [10]) [µg/mL] | MIC (Klebsiella pneumoniae [11]) [µg/mL] | MIC (Pseudomonas aeruginosa [12]) [µg/mL] |
| --- | --- | --- | --- | --- | --- | --- | --- | --- | --- | --- | --- | --- | --- | --- |
| O=C(c1cc(-c2ccc(Cl)cc2)n(-c2ccc(F)cc2)n1)N1CCN(C(=O)C2CC2)CC1 | 20 | 20 | 17 | 19 | 12.5 (≈ 27.6 µM) | 12.5 (≈ 27.6 µM) | 20 | 21 | 24 | 22 | 12.5 (≈ 27.6 µM) | 12.5 (≈ 27.6 µM) | 12.5 (≈ 27.6 µM) |  |
| N#Cc1ccc(-c2csc(-c3cc(-c4ccc(Cl)cc4)n(-c4ccc(F)cc4)n3)n2)cc1 | 19 | 20 | 19 | 17 | 12.5 (≈ 27.4 µM) | 12.5 (≈ 27.4 µM) | 22 | 22 | <10 | <10 | 12.5 (≈ 27.4 µM) | 12.5 (≈ 27.4 µM) |  | 50 (≈ 109 µM) |
| Cc1nc(-c2cc(-c3ccc(Cl)cc3)n(-c3ccc(F)cc3)n2)sc1C(=O)NNC(=O)NC(=O)c1ccc(C(F)(F)F)cc1 | 19 | 20 | <10 | 19 | 12.5 (≈ 19.4 µM) | 12.5 (≈ 19.4 µM) | 17 | 22 | <10 | 25 | 12.5 (≈ 19.4 µM) | 12.5 (≈ 19.4 µM) | 50 (≈ 77.8 µM) |  |
| N#Cc1ccc(NC(=O)N2CCN(C(=O)c3cc(-c4ccc(Cl)cc4)n(-c4ccc(F)cc4)n3)CC2)cc1 | 21 | 19 | <10 | 19 | 12.5 (≈ 23.6 µM) | 12.5 (≈ 23.6 µM) | 21 | 23 | <10 | 24 | 12.5 (≈ 23.6 µM) | 12.5 (≈ 23.6 µM) |  |  |
| O=C1CCN(C(=O)c2cc(-c3ccc(Cl)cc3)n(-c3ccc(F)cc3)n2)CC1 | 24 | 27 | 18 | 25 | 12.5 (≈ 31.4 µM) | 12.5 (≈ 31.4 µM) | 24 | 29 | 18 | 26 | 50 (≈ 126 µM) | 12.5 (≈ 31.4 µM) | 12.5 (≈ 31.4 µM) | 12.5 (≈ 31.4 µM) |
| O=C(c1cc(-c2ccc(Cl)cc2)n(-c2ccc(F)cc2)n1)N1CCNCC1 | <10 | <10 | 19 | 19 |  |  | 19 | <10 | 25 | 23 | 50 (≈ 130 µM) |  | 12.5 (≈ 32.5 µM) | 50 (≈ 130 µM) |
| C=CCNC(=O)NNC(=O)c1sc(-c2cc(-c3ccc(Cl)cc3)n(-c3ccc(F)cc3)n2)nc1C | 21 | 22 | <10 | 21 | 12.5 (≈ 24.5 µM) | 12.5 (≈ 24.5 µM) | 19 | 21 | 21 | 23 | 12.5 (≈ 24.5 µM) | 12.5 (≈ 24.5 µM) |  |  |
| Cc1cc(C2CCCCC2)n(O)c(=O)c1.NCCO [CICLOPIROX OLAMINE] |  |  |  |  |  |  | 27 | 23 | 27 | 26 | 3.12 | 6.25 |  |  |
| Cc1nc(-c2cc(-c3ccc(Cl)cc3)n(-c3ccc(F)cc3)n2)sc1C(=O)NNC(=S)NC(=O)c1ccccc1 | <10 | <10 | <10 | <10 |  |  | <10 | <10 | <10 | <10 |  |  |  |  |
| C=CCNC(=O)N1CCN(C(=O)c2cc(-c3ccc(Cl)cc3)n(-c3ccc(F)cc3)n2)CC1 | 20 | 19 | 19 | 19 | 12.5 (≈ 26.7 µM) | 12.5 (≈ 26.7 µM) | 22 | 24 | 19 | 16 | 12.5 (≈ 26.7 µM) | 12.5 (≈ 26.7 µM) | 50 (≈ 107 µM) |  |
| Cc1nc(NC(=O)c2cc(-c3ccc(Cl)cc3)n(-c3ccc(F)cc3)n2)sc1C(=O)O | <10 | <10 | <10 | <10 |  |  | <10 | <10 | <10 | <10 |  |  |  |  |
| Fc1ccc(-n2nc(-c3nc(-c4ccc(Cl)cc4)cs3)cc2-c2ccc(Cl)cc2)cc1 | <10 | 21 | 16 | 17 |  | 12.5 (≈ 26.8 µM) | 19 | <10 | <10 | <10 |  |  |  |  |
| Cc1nc(-c2cc(-c3ccc(Cl)cc3)n(-c3ccc(F)cc3)n2)sc1-c1n[nH]c(=O)o1 | <10 | <10 | <10 | <10 |  |  | <10 | <10 | <10 | <10 |  |  |  |  |
| CCCCCC(=O)N1CCN(C(=O)c2cc(-c3ccc(Cl)cc3)n(-c3ccc(F)cc3)n2)CC1 | 18 | 18 | <10 | 21 | 12.5 (≈ 25.9 µM) | 12.5 (≈ 25.9 µM) | 20 | 19 | <10 | 28 | 12.5 (≈ 25.9 µM) | 12.5 (≈ 25.9 µM) |  |  |
| O=C(O)c1cn(C2CC2)c2cc(N3CCNCC3)c(F)cc2c1=O [CIPROFLOXACIN] | 23 | 32 | 28 | 24 | 6.25 (≈ 18.9 µM) | 6.25 (≈ 18.9 µM) |  |  |  |  |  |  | 6.25 (≈ 18.9 µM) | 6.25 (≈ 18.9 µM) |
| Cc1nc(-c2cc(-c3ccc(Cl)cc3)n(-c3ccc(F)cc3)n2)sc1C(=O)NN | 20 | 18 | 19 | 19 | 12.5 (≈ 29.2 µM) | 12.5 (≈ 29.2 µM) | 19 | 20 | <10 | 19 | 12.5 (≈ 29.2 µM) | 12.5 (≈ 29.2 µM) | 50 (≈ 117 µM) |  |
| CCNC(=O)N1CCN(C(=O)c2cc(-c3ccc(Cl)cc3)n(-c3ccc(F)cc3)n2)CC1 | 18 | 19 | <10 | 17 | 12.5 (≈ 27.4 µM) | 12.5 (≈ 27.4 µM) | 24 | 19 | 17 | 18 | 12.5 (≈ 27.4 µM) | 12.5 (≈ 27.4 µM) | 50 (≈ 110 µM) |  |
| O=C(Nc1ccc(Cl)nc1)c1cc(-c2ccc(Cl)cc2)n(-c2ccc(F)cc2)n1 | <10 | <10 | <10 | <10 |  |  | <10 | <10 | <10 | <10 |  |  |  |  |
| CCOC(=O)c1sc(NC(=O)c2cc(-c3ccc(Cl)cc3)n(-c3ccc(F)cc3)n2)nc1C | <10 | <10 | <10 | <10 |  |  | <10 | <10 | <10 | <10 |  |  |  |  |
| O=C(c1cc(-c2ccc(Cl)cc2)n(-c2ccc(F)cc2)n1)N1CCC(O)CC1 | 23 | 24 | 29 | 21 | 12.5 (≈ 31.3 µM) | 12.5 (≈ 31.3 µM) | 26 | 24 | 29 | 27 | 12.5 (≈ 31.3 µM) | 12.5 (≈ 31.3 µM) | 12.5 (≈ 31.3 µM) |  |
